# Compound activity: PubChem, several laboratories
# UPR XBP1 act: activators of adaptive arm of unfolded protein response (XBP1); CHO-XBP1 luciferase reporter, IRE1-XBP1 UPR activation, luminescence; percent of tunicamycin response, DMSO as zero; activation, % at 20 µM; 330,000 tested, 0.33% active; AID 463104;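 active = versus positive control, 20 µM dose yields 30% or more activation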;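 note: 100% = tunicamycin at 10 µg/mL and 0% = DMSO only wells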
#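 Test system: CHO-XBP1 luciferase reporter cells | Buffer or medium: Serum-containing F12 medium, 10% FBS | Schedule: 6 h compound exposure at 37 °C, 5% CO2 | Detection: Steady-Glo luciferase glow luminescence, 10 min after reagent addition | Read-out basis: Activation, % of tunicamycin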
# CHOP inhibitor: CHOP inhibition in unfolded protein response; CHO-K1 CHOP-promoter luciferase, tunicamycin-induced, 15-18 h; inhibition, % at 10 µM; 220,000 tested, 3.8% active; AID 2732;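 active = compounds that reduced the stress-induced luciferase reporter signal by more than about 70% of percent inhibition, limit read from the data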;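 note: 0% = tunicamycin plus vehicle and 100% = wells without tunicamycin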
# UPR CHOP act: activators of apoptotic arm of unfolded protein response (CHOP); CHO-CHOP luciferase reporter, UPR activation, luminescence; percent of tunicamycin response over DMSO baseline; activation, % at 10 µM; 330,000 tested, 0.34% active; AID 449763;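 active = at 10 µM dose, activation of 40% or more, normalized to positive control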;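 note: 100% = tunicamycin at 10 µg/mL and 0% = DMSO alone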
#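 System: CHO-CHOP luciferase reporter cell line | Buffer or medium: F12 medium containing 10% fetal bovine serum | Doses: One dose, 10 µM in 0.5% DMSO | Times: 6 h compound exposure at 37 °C after overnight seeding | Signal: Luciferase luminescence | Read-out: % activation vs tunicamycin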
# HCV NS3 hel inh: blocks Hepatitis C virus NS3 helicase unwinding; NS3 helicase DNA unwinding, Cy5 molecular beacon fluorescence; inhibition, % at 10.9 µM; 290,000 tested, 0.56% active;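 active = inhibition above the mean of all tested compounds plus 3 SD, set per campaign, cut at about 35% in these data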;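 note: 0% = DMSO wells and 100% = thioflavine S control wells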
#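 System: HCV NS3 helicase fragment; control set: DMSO and thioflavine S; technique: Cy5 fluorescence at 0 and 60 min, beacon hairpin quenching; reagent: beacon DNA duplex substrate plus ATP; replicates: singlicate; schedule: 1 h reaction at 25 °C, ATP-initiated; medium: MOPS buffer pH 6.5 with MgCl2, DTT, Tween20, BSA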
# p97 ATPase inh: human p97 ATPase inhibition | recombinant p97 ATPase, Kinase-Glo ATP luminescence, 3 h | 220,000 tested, 0.42% active | AID 1481 | inhibition, % at 8 µM; in the data active = inhibition above about 15%;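 note: 0% = DMSO vehicle and 100% = wells lacking enzyme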
# Target sequence (P55072 whole entry, looked up): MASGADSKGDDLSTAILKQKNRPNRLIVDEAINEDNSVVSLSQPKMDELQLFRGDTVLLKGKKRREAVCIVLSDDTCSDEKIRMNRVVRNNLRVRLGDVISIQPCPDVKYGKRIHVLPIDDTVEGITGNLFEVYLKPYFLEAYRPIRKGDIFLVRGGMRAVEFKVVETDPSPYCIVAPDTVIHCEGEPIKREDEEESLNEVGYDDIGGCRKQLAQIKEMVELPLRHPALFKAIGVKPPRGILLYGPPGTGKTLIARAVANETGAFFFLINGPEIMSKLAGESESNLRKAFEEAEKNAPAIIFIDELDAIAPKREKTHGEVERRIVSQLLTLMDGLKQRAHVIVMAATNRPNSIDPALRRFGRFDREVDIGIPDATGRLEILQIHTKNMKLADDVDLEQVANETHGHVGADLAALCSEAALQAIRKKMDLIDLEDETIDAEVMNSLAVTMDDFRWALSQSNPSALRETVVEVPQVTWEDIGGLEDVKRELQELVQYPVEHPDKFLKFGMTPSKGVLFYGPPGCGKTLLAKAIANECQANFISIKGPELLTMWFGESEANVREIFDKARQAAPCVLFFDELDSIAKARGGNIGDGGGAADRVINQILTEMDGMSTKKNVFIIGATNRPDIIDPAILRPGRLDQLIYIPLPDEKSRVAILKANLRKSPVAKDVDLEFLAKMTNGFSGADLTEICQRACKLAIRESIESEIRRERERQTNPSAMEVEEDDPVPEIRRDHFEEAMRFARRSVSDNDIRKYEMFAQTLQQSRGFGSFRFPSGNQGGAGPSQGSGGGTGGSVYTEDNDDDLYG
# M18AAP inhibitor: blocks P. falciparum M18 aspartyl aminopeptidase; inhibition, % at 7.35 µM; recombinant PfM18AAP, H-Glu-NHMec fluorogenic cleavage; 290,000 tested, 1.2% active;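 active = inhibition above the campaign mean inhibition over all tested compounds plus 3 SD, cut at about 28% in these data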;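 note: 0% = plate median of test compound wells and 100% = 2 mM ZnCl2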
# Numbers without * were called inactive; · = no result shown. An excerpt weighted towards active compounds, which were near 4.5% of everything screened.
SMILES,UPR XBP1 act,CHOP inhibitor,UPR CHOP act,HCV NS3 hel inh,p97 ATPase inh,M18AAP inhibitor
CC(C)(C)c1ccc(C(=O)N2CCN(c3ccc(N4CCOCC4)nn3)CC2)cc1,-4.5,·,-1.8,·,·,·
Cc1cccc(N2CCN(C(=O)c3cc4c(=O)n(C)c5ccccc5c4n3C)CC2)c1C,0.2,79.4*,2.4,-0.7,-0.7,4.1
COc1ccc2c(c1)CCc1c(C(=O)Nc3ccc(OC)c(OC)c3)noc1-2,4.4,76.4*,2.4,-2.1,5.4,5.3
CCC(=O)Nc1cc2nn(-c3ccccc3)nc2cc1Cl,-1.5,79.0*,-2.1,-4.8,-1.4,0.7
CCN(CC)c1ccc(C=Nc2ccccc2)c(O)c1,1.2,10.4,4.4,2.6,4.4,2.8
CCOC(=O)N1CCN(C(=O)c2ccc(OCC)cc2)CC1,2.5,3.2,0.1,3.8,3.9,0.0
CN(C)c1ccc(Nc2cc(Cl)ncn2)cc1,-0.9,·,6.5,10.3,·,-25.1
C1=C(CCNc2ncnc3c2[nH]c2ccccc23)CCCC1,·,79.8*,·,-45.1,1.1,-12.5
COc1ccc(S(=O)(=O)N2CCC(C(=O)NCc3ccncc3)CC2)cc1C,-0.6,·,2.8,8.2,·,-9.8
CNc1nc2cc([N+](=O)[O-])c([N+](=O)[O-])cc2nc1NC,·,75.4*,·,-3.6,-1.6,-5.7
COc1ccc(NC(=O)c2cc([N+](=O)[O-])ccc2O)cc1,-11.9,75.0*,-9.1,0.3,-13.9,0.8
CCOc1nc(C)ccc1-c1noc(-c2ccccc2OC)n1,4.2,71.8*,1.4,5.9,-1.2,-7.7
CCC(CC)NC(=O)COC(=O)c1ccc(OCC(=O)Nc2ccccc2OC)c(OC)c1,17.7,82.4*,2.1,2.2,3.8,-5.1
CCOc1ccc(S(=O)(=O)NCc2cccnc2)c2ccccc12,0.4,·,1.1,-0.9,·,-0.1
Cc1cccc(NC(=O)Cn2c(O)c(N=NC(=O)c3ccccc3O)c3ccccc32)c1,-0.5,82.9*,5.3,-3.2,3.2,-4.7
O=C(O)COc1ccccc1/C=N/NC(=O)CSc1nnc(SCc2ccc(Cl)cc2)s1,-2.5,12.5,-0.8,9.4,-0.6,2.5
CC[n+]1c(C)sc2sc3ccccc3c21,-0.3,2.5,0.0,8.7,2.0,60.3*
CCc1ccc(C(=O)COC(=O)c2cc([N+](=O)[O-])ccc2N2CCOCC2)cc1,0.1,·,2.9,·,·,·
COc1ccccc1CNC(=O)c1csc(Cc2ccc(Cl)cc2)n1,-0.3,79.7*,-1.9,-12.0,-5.2,3.4
CC(=O)N(C)c1ccc(NC(=O)CCN2C(=O)c3ccccc3C2=O)cc1,-5.9,·,1.1,5.5,·,-15.4
COC(=O)c1cc(N2C(=O)C3C(C2=O)C2(C)C=CC3(C)O2)ccc1Cl (stereo unspecified),-2.6,74.6*,-0.7,2.0,0.3,-0.5
CC(=O)Oc1ccc(N2C(=O)C3C(C2=O)C2(C)C=CC3(C)O2)cc1 (stereo unspecified),-0.4,·,4.9,·,·,·
CCCCNC(=O)COC(=O)c1c2c(nc3ccccc13)CCC2,-2.4,·,1.0,12.5,·,-1.7
COc1ccc(N2CCN(C(=O)NCc3cccc(OC)c3)CC2)cc1,-1.7,·,0.1,5.3,·,1.6
CN(Cc1ccc(F)cc1)C(=O)CNC(=O)c1ccc2c(c1)OCO2,-1.1,·,0.3,·,·,·
COc1ccc(CCNc2oc(COc3ccccc3F)nc2C#N)cc1,0.6,86.6*,-0.2,-12.2,-2.2,1.7
COc1ccc(Cl)cc1NC(=O)Nc1cccc([N+](=O)[O-])c1C,7.2,84.0*,-0.4,5.8,2.4,9.2
